Laboratory results published in PMC8995271 (Targeted Oncology, 2022).
Entries after “also recorded” stand apart in the source; their conditions may differ. Where two headings read alike, the source gives them in different places.

Key:
HER2 = settings: read-out: half maximal inhibitory concentration for inhibiting the phosphorylation of HER2; ref [17], [23]–[26]; cited from earlier work
[1] = cited from earlier work
HER1 = settings: read-out: half maximal inhibitory concentration for inhibiting the phosphorylation of HER1; ref [17], [23]–[26]; cited from earlier work
HER4 = settings: read-out: half maximal inhibitory concentration for inhibiting the phosphorylation of HER4; ref [17], [23]–[26]; cited from earlier work
[2] = Paclitaxel pharmacokinetics in patients, cycle 1 day 1 and day 8; assay type: in vivo, human; settings: for AUC(0-t): human, plasma, mean AUC0–24h of paclitaxel, cycle 1 day 1
[3] = cited from earlier work; remark: listed apart in the source
[4] = test system: advanced or metastatic solid tumors; test: Tumor response; assay type: in vivo, human
[5] = Treatment-related adverse events; assay type: in vivo, human
[6] = Phase Ib dose-limiting toxicities and MTD determination; assay type: in vivo, human
[7] = Varlitinib plasma pharmacokinetics in patients, cycle 1; assay type: in vivo; settings: human, oral, mean AUC0–24h, cohorts pooled
Procedure, shortened: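 Blood samples taken in cycle 1 from patients on intermittent (4 days on/3 off) oral twice-daily varlitinib with weekly chemotherapy ± trastuzumab. Sampling was on cycle 1 day 5 at 0, 0.5, 1, 2, 5, 7 and 24 h after the varlitinib dose.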

[8] = cohort A2: varlitinib 400 mg BD continuous + carboplatin + paclitaxel
[9] = cohort B (varlitinib + paclitaxel), n = 1

In the case of `CS(=O)(=O)CCNCc1ccc(-c2ccc3ncnc(Nc4ccc(OCc5cccc(F)c5)c(Cl)c4)c3c2)o1` [lapatinib], the IC50 (HER2) is given as […], the “grade 3 and 4 diarrhea rate” value ([1]; combination of lapatinib and capecitabine) is given as 12% and the “grade 3 and 4 diarrhea rate” value ([1]; combination of lapatinib and letrozole) is given as 8%.

In the case of `CCOc1cc2ncc(C#N)c(Nc3ccc(OCc4ccccn4)c(Cl)c3)c2cc1NC(=O)/C=C/CN(C)C` [neratinib, reference compound], the IC50 (HER2) is listed as 39 nM, the IC50 (HER1) is listed as 12 nM and the IC50 (HER4) is listed as 19 nM.

With `CC(=O)O[C@H]1C(=O)[C@@]2(C)[C@H]([C@H](OC(=O)c3ccccc3)[C@]3(O)C[C@H](OC(=O)[C@H](O)[C@@H](NC(=O)c4ccccc4)c4ccccc4)C(C)=C1C3(C)C)[C@]1(OC(C)=O)CO[C@@H]1C[C@@H]2O` [paclitaxel, reference compound] the AUC(0-t) ([2]; varlitinib 300-mg intermittent dosing cohorts (A4, B1, C1)) was 5010 ± 1860 ng·h/mL and the AUC(0-t) ([2]; varlitinib 400-mg intermittent dosing cohorts (A3, B2)) was 6130 ± 2050 ng·h/mL.

For `C[C@@H]1COC(Nc2ccc3ncnc(Nc4ccc(OCc5nccs5)c(Cl)c4)c3c2)=N1` [varlitinib], the “maximum tolerated dose (MTD)” value ([3]; monotherapy (ARRAY 543-103), continuous dose twice a day) is listed as 500 mg, the median half-life ([3]; reported in other studies) is listed as 5 to 7 h and the “febrile neutropenia, patients” value ([3]; varlitinib in combination with 3-weekly docetaxel, phase I study) is listed as 7%. For the same molecule, the “median duration on study treatment” value ([4]; all patients, range 0.1–17.1 months) was 3.0 months, the “median PFS” value ([4]; all patients, range 0.3–17.1 months) was 3.7 months and the overall response rate ([4]; entire cohort, 11/37) was 29.7%. For the same molecule, the partial response rate ([4]; excluding the two subjects with non-metastatic breast cancer, 10/30) was 33.3%, the stable disease ([4]; excluding the two subjects with non-metastatic breast cancer, 13/30) was 43.3% and the “stable disease as best response” value ([4]; patients evaluable for response, 13/31) was 41.9%. For the same molecule, the “median duration on study treatment” value ([4]; patients who achieved a partial response, range 2.2–17.1 months) was 5.0 months, the objective responses ([4]; varlitinib 300 mg continuous, 1/5 evaluable) was 20% and the objective responses ([4]; varlitinib 300 mg intermittent, 4/14 evaluable) was 28.6%. The objective responses ([4]; varlitinib 400 mg continuous, 2/5 evaluable) was 40%, the objective responses ([4]; varlitinib 400 mg intermittent, 3/6 evaluable) was 50% and the objective responses ([4]; varlitinib 500 mg continuous, 1/1 evaluable) was 100%. For the same molecule, the “all grade pneumonitis rate” value [5] was 5.4%, the “patients with reduction in left ventricular ejection fraction or cardiomyopathy” value ([5]; all cohorts) was “None” and the treatment-related mortality ([5]; all cohorts) was “no treatment-related mortality”. For the same molecule, the “any grade AE diarrhea” value ([5]; overall, all cohorts (n = 37)) was 70.2%, the “any grade AE fatigue” value ([5]; overall, all cohorts (n = 37)) was 67.5% and the “any grade AE neutropenia” value ([5]; overall, all cohorts (n = 37)) was 45.9%. The “grade 3 and above AE hyponatremia” value ([5]; overall, all cohorts (n = 37)) was 16.2%, the “grade 3 and above AE hypophosphatemia” value ([5]; overall, all cohorts (n = 37)) was 13.5% and the “grade 3 and above AE neutropenia” value ([5]; overall, all cohorts (n = 37)) was 40.5%. The IC50 (HER2) was 2 nM, the IC50 (HER1) was 7 nM and the IC50 (HER4) was 4 nM. For the same molecule, the “DLT in cycle 1 (type = number of patients)” value [6, 8] was “Febrile neutropenia = 3”, the “Number with DLTs” value [6, 8] was 3/5 and the “Number with DLTs” value ([6]; cohort A3: varlitinib 400 mg BD intermittent + carboplatin + paclitaxel) was 2/4. The “Number with DLTs” value ([6]; cohort A4: varlitinib 300 mg BD intermittent + carboplatin + paclitaxel) was 2/6, the “DLT G3/4 neutropenia, patients” value ([6]; cohort A (varlitinib + carboplatin + paclitaxel), n = 6 of 18) was 33.3% and the “Number with DLTs” value ([6]; cohort B1: varlitinib 300 mg BD intermittent + weekly paclitaxel) was 0/6. The “DLT in cycle 1 (type = number of patients)” value ([6]; cohort B2: varlitinib 400 mg BD intermittent + paclitaxel) was “Febrile neutropenia = 1; also recorded: G3 transaminitis =1”, the “Number with DLTs” value ([6]; cohort B2: varlitinib 400 mg BD intermittent + weekly paclitaxel) was 2/4 and the “DLT in cycle 1 (type = number of patients)” value ([6]; cohort B3: varlitinib 300 mg BD continuous + paclitaxel) was “G3 diarrhea = 1”. The “Number with DLTs” value ([6]; cohort B3: varlitinib 300 mg BD continuous + weekly paclitaxel) was 4/6, the “DLT G3 diarrhea, patients” value [6, 9] was 6.25% and the “DLT G3 transaminitis, patients” value [6, 9] was 6.25%. For the same molecule, the “DLT G3/4 neutropenia, patients” value ([6]; cohort B (varlitinib + paclitaxel), n = 3 of 16) was 18.8%, the “recommended phase II dose of varlitinib for the triplet combination” value ([6]; intermittently, with weekly paclitaxel and 3-weekly subcutaneous trastuzumab 600 mg) was 300 mg and the “effect of varlitinib on the pharmacokinetics (Cmax, AUC) of paclitaxel” value ([2]; paclitaxel 80 mg/m^2 weekly) was “Varlitinib was well tolerated and did not significantly affect the pharmacokinetics of paclitaxel”. For the same molecule, the AUC(0-t) ([7]; 300-mg intermittent dosing) was 44000 ng·h/mL and the AUC(0-t) ([7]; 400-mg intermittent dosing) was 75600 ng·h/mL.
